Measurements from ChEMBL document CHEMBL3272198, “Preparation and in vitro antifungal activities of some quinolizidine derived hemiaminals and beta-tert-amino sulfides” (1976).
The source made the active and inactive calls. The rule behind the calls is not given here.

How the values were obtained:
Assay type in all cases: functional
Blastomyces dermatitidis [1] = test: Antifungal activity against Blastomyces dermatitidis Gilchrist & Stokes isolate 1107 at 10 ug/ml after 3 weeks (reference value: 40 mm); conditions: Gilchrist & Stokes isolate 1107, 504 h, read-out: DIZ
Outline: (§1)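 Mycelial phase grown on Sabouraud dextrose agar at 25°C. Agar pH was set to 6 before the test solution was added and was 5.0-5.5 after. Test solutions contained HOAc and Me2SO, and solvent and blank controls were included. Each quadrant was center-inoculated with a 2 × 2 mm piece of a 2-week-old mycelial culture. Colony diameter was measured weekly for 3 weeks and reported as total increments (mm). Duplicates were run.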

Blastomyces dermatitidis [2] = test: Antifungal activity against Blastomyces dermatitidis Gilchrist & Stokes isolate 1107 at 20 ug/ml after 3 weeks (reference value: 40 mm); conditions: Gilchrist & Stokes isolate 1107, 504 h, read-out: DIZ
Histoplasma capsulatum [3] = test: Antifungal activity against Histoplasma capsulatum Darling isolate 1098 at 20 ug/ml after 1 week (reference value: 12 mm); conditions: Darling isolate 1098, 168 h, read-out: DIZ
Histoplasma capsulatum [4] = test: Antifungal activity against Histoplasma capsulatum Darling isolate 1098 at 60 ug/ml after 2 weeks (reference value: 21 mm); conditions: Darling isolate 1098, 336 h, read-out: DIZ
Histoplasma capsulatum [5] = test: Antifungal activity against Histoplasma capsulatum Darling isolate 1098 at 40 ug/ml after 2 weeks (reference value: 21 mm); conditions: Darling isolate 1098, 336 h, read-out: DIZ
Blastomyces dermatitidis [6] = test: Antifungal activity against Blastomyces dermatitidis Gilchrist & Stokes isolate 1107 at 40 ug/ml after 3 weeks (reference value: 40 mm); conditions: Gilchrist & Stokes isolate 1107, 504 h, read-out: DIZ; outline: as §1
Histoplasma capsulatum [7] = test: Antifungal activity against Histoplasma capsulatum Darling isolate 1098 at 10 ug/ml after 3 weeks (reference value: 28 mm); conditions: Darling isolate 1098, 504 h, read-out: DIZ
Histoplasma capsulatum [8] = test: Antifungal activity against Histoplasma capsulatum Darling isolate 1106 at 100 ug/ml after 3 weeks (reference value: 31 mm)
Histoplasma capsulatum [9] = test: Antifungal activity against Histoplasma capsulatum Darling isolate 1098 at 100 ug/ml after 1 week (reference value: 12 mm)
Blastomyces dermatitidis [10] = test: Antifungal activity against Blastomyces dermatitidis Gilchrist & Stokes isolate 1099 at 20 ug/ml after 2 weeks (reference value: 27 mm); conditions: Gilchrist & Stokes isolate 1099, 336 h, read-out: DIZ
Histoplasma capsulatum [11] = test: Antifungal activity against Histoplasma capsulatum Darling isolate 1106 at 20 ug/ml after 3 weeks (reference value: 31 mm); conditions: Darling isolate 1106, 504 h, read-out: DIZ
Histoplasma capsulatum [12] = test: Antifungal activity against Histoplasma capsulatum Darling isolate 1098 at 80 ug/ml after 2 weeks (reference value: 21 mm)
Blastomyces dermatitidis [13] = test: Antifungal activity against Blastomyces dermatitidis Gilchrist & Stokes isolate 1099 at 80 ug/ml after 2 weeks (reference value: 27 mm)
Blastomyces dermatitidis [14] = test: Antifungal activity against Blastomyces dermatitidis Gilchrist & Stokes isolate 1099 at 100 ug/ml after 3 weeks (reference value: 34 mm); outline: as §1
Blastomyces dermatitidis [15] = test: Antifungal activity against Blastomyces dermatitidis Gilchrist & Stokes isolate 1099 at 20 ug/ml after 1 week (reference value: 14 mm); conditions: Gilchrist & Stokes isolate 1099, 168 h, read-out: DIZ; outline: as §1
Histoplasma capsulatum [16] = test: Antifungal activity against Histoplasma capsulatum Darling isolate 1106 at 80 ug/ml after 3 weeks (reference value: 31 mm)
Histoplasma capsulatum [17] = test: Antifungal activity against Histoplasma capsulatum Darling isolate 1098 at 10 ug/ml after 2 weeks (reference value: 21 mm); conditions: Darling isolate 1098, 336 h, read-out: DIZ
Blastomyces dermatitidis [18] = test: Antifungal activity against Blastomyces dermatitidis Gilchrist & Stokes isolate 1099 at 40 ug/ml after 1 week (reference value: 14 mm)
Histoplasma capsulatum [19] = test: Antifungal activity against Histoplasma capsulatum Darling isolate 1106 at 60 ug/ml after 2 weeks (reference value: 25 mm)
Blastomyces dermatitidis [20] = test: Antifungal activity against Blastomyces dermatitidis Gilchrist & Stokes isolate 1099 at 100 ug/ml after 2 weeks (reference value: 27 mm)
Histoplasma capsulatum [21] = test: Antifungal activity against Histoplasma capsulatum Darling isolate 1106 at 40 ug/ml after 1 week (reference value: 14 mm)
Histoplasma capsulatum [22] = test: Antifungal activity against Histoplasma capsulatum Darling isolate 1106 at 60 ug/ml after 1 week (reference value: 14 mm)
Blastomyces dermatitidis [23] = test: Antifungal activity against Blastomyces dermatitidis Gilchrist & Stokes isolate 1107 at 60 ug/ml after 2 weeks (reference value: 35 mm); conditions: Gilchrist & Stokes isolate 1107, 336 h, read-out: DIZ; outline: as §1
Histoplasma capsulatum [24] = test: Antifungal activity against Histoplasma capsulatum Darling isolate 1106 at 60 ug/ml after 3 weeks (reference value: 31 mm)
Blastomyces dermatitidis [25] = test: Antifungal activity against Blastomyces dermatitidis Gilchrist & Stokes isolate 1107 at 10 ug/ml after 1 week (reference value: 20 mm); conditions: Gilchrist & Stokes isolate 1107, 168 h, read-out: DIZ; outline: as §1
Blastomyces dermatitidis [26] = test: Antifungal activity against Blastomyces dermatitidis Gilchrist & Stokes isolate 1107 at 20 ug/ml after 2 weeks (reference value: 35 mm); conditions: Gilchrist & Stokes isolate 1107, 336 h, read-out: DIZ
Histoplasma capsulatum [27] = test: Antifungal activity against Histoplasma capsulatum Darling isolate 1098 at 20 ug/ml after 3 weeks (reference value: 28 mm); conditions: Darling isolate 1098, 504 h, read-out: DIZ
Blastomyces dermatitidis [28] = test: Antifungal activity against Blastomyces dermatitidis Gilchrist & Stokes isolate 1107 at 100 ug/ml after 2 weeks (reference value: 35 mm); outline: as §1
Histoplasma capsulatum [29] = test: Antifungal activity against Histoplasma capsulatum Darling isolate 1106 at 100 ug/ml after 2 weeks (reference value: 25 mm)
Blastomyces dermatitidis [30] = test: Antifungal activity against Blastomyces dermatitidis Gilchrist & Stokes isolate 1107 at 80 ug/ml after 2 weeks (reference value: 35 mm); conditions: Gilchrist & Stokes isolate 1107, 336 h, read-out: DIZ; outline: as §1
Histoplasma capsulatum [31] = test: Antifungal activity against Histoplasma capsulatum Darling isolate 1106 at 20 ug/ml after 1 week (reference value: 14 mm); conditions: Darling isolate 1106, 168 h, read-out: DIZ
Blastomyces dermatitidis [32] = test: Antifungal activity against Blastomyces dermatitidis Gilchrist & Stokes isolate 1099 at 20 ug/ml after 3 weeks (reference value: 34 mm); conditions: Gilchrist & Stokes isolate 1099, 504 h, read-out: DIZ
Histoplasma capsulatum [33] = test: Antifungal activity against Histoplasma capsulatum Darling isolate 1098 at 60 ug/ml after 3 weeks (reference value: 28 mm); conditions: Darling isolate 1098, 504 h, read-out: DIZ

Work on `C[C@@H]1CC[C@@H](c2ccoc2)N2C(O)[C@@](C)(Sc3ccccc3)CC[C@@H]12` (stereo partly drawn) yielded a zone of inhibition at 10 µg/mL (Blastomyces dermatitidis [1]) of 32 mm, a zone of inhibition at 20 µg/mL (Blastomyces dermatitidis [2]) of 22 mm and a zone of inhibition at 20 µg/mL (Histoplasma capsulatum [3]) of 8 mm. For the same molecule, the zone of inhibition at 60 µg/mL (Histoplasma capsulatum [4]) was 2 mm, the zone of inhibition at 40 µg/mL (Histoplasma capsulatum [5]) was 9 mm and the zone of inhibition at 40 µg/mL (Blastomyces dermatitidis [6]) was 18 mm. The zone of inhibition at 10 µg/mL (Histoplasma capsulatum [7]) was 25 mm, the Activity (Histoplasma capsulatum [8]) was “Active” and the Activity (Histoplasma capsulatum [9]) was “Active”. The zone of inhibition at 20 µg/mL (Blastomyces dermatitidis [10]) was 14 mm, the zone of inhibition at 20 µg/mL (Histoplasma capsulatum [11]) was 15 mm and the Activity (Histoplasma capsulatum [12]) was “Active”. The Activity (Blastomyces dermatitidis [13]) was “Active”, the Activity (Blastomyces dermatitidis [14]) was “Active” and the zone of inhibition at 20 µg/mL (Blastomyces dermatitidis [15]) was 7 mm. The Activity (Histoplasma capsulatum [16]) was “Active”, the zone of inhibition at 10 µg/mL (Histoplasma capsulatum [17]) was 19 mm and the Activity (Blastomyces dermatitidis [18]) was “inactive”. The Activity (Histoplasma capsulatum [19]) was “Active”, the Activity (Blastomyces dermatitidis [20]) was “Active” and the Activity (Histoplasma capsulatum [21]) was “inactive”. For the same molecule, the Activity (Histoplasma capsulatum [22]) was “Active”, the zone of inhibition at 60 µg/mL (Blastomyces dermatitidis [23]) was 10 mm and the Activity (Histoplasma capsulatum [24]) was “Active”. The zone of inhibition at 10 µg/mL (Blastomyces dermatitidis [25]) was 13 mm, the zone of inhibition at 20 µg/mL (Blastomyces dermatitidis [26]) was 18 mm and the zone of inhibition at 20 µg/mL (Histoplasma capsulatum [27]) was 18 mm. The Activity (Blastomyces dermatitidis [28]) was “Active”, the Activity (Histoplasma capsulatum [29]) was “Active” and the zone of inhibition at 80 µg/mL (Blastomyces dermatitidis [30]) was 3 mm. It also gave a zone of inhibition at 20 µg/mL (Histoplasma capsulatum [31]) of 6 mm, a zone of inhibition at 20 µg/mL (Blastomyces dermatitidis [32]) of 18 mm and a zone of inhibition at 60 µg/mL (Histoplasma capsulatum [33]) of 8 mm.
